# From PMC7246176 (Nature chemical biology, 2020)
# Read-outs that look alike come from different tables or passages of the source.
# Experiments:
# [1] = target: T1, DCLK1 (Homo sapiens, UniProt O15075); assay: 33P-ATP DCLK1 kinase assay; assay type: biochemical; settings: ATP 50 μM (Km)
# T1 sequence (O15075 1-740): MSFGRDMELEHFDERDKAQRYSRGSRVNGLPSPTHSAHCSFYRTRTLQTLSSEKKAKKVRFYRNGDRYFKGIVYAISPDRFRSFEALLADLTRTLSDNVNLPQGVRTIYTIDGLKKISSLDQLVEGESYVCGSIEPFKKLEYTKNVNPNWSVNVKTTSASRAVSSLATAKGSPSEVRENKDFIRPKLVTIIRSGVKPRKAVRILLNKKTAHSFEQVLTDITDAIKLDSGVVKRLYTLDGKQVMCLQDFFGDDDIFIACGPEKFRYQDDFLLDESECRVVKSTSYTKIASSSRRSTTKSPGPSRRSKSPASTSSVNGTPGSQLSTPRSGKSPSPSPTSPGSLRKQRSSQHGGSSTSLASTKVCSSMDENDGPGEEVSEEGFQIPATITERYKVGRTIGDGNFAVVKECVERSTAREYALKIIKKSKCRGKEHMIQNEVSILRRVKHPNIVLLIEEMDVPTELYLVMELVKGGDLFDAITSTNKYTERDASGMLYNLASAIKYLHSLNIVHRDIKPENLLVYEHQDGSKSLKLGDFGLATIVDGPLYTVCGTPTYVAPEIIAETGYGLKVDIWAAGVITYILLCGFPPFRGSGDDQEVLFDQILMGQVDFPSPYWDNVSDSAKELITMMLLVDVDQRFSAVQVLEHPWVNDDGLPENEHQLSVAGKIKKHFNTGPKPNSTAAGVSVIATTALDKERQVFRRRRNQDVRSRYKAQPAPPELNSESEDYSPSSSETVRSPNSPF
# [2] = tested on: PANFR0172_T4; assay: Patient-derived pancreatic organoid viability, PANFR0172_T4; assay type: cell-based, human; settings: read-out: PANFR0172_T4 3D organoid culture IC50
# Summary of the method: (§1)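 Patient-derived PDAC organoids were dissociated to single cells and plated at 1000 viable cells/well in complete organoid medium with 10% Matrigel, in ultra-low-attachment 384-well plates. After 24 h, compound was added by digital dispenser, then 7 days incubation. Read-out was CellTiter-Glo 3D luminescence after 1 h shaking at room temperature, normalized to DMSO wells for each culture.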
# [3] = target: LRRK2 (Homo sapiens, UniProt Q5S007); assay: LRRK2 ADAPTA kinase assay; assay type: biochemical; settings: Table 1
# [4] = tested on: PANFR0172_T3; assay: Patient-derived pancreatic organoid viability, PANFR0172_T3; assay type: cell-based, human; settings: read-out: PANFR0172_T3 3D organoid culture IC50
# Summary of the method: as §1
# [5] = target: T2, DCLK2 (Homo sapiens, UniProt Q8N568); assay: 33P-ATP DCLK2 kinase assay; assay type: biochemical
# T2 sequence (Q8N568 1-766): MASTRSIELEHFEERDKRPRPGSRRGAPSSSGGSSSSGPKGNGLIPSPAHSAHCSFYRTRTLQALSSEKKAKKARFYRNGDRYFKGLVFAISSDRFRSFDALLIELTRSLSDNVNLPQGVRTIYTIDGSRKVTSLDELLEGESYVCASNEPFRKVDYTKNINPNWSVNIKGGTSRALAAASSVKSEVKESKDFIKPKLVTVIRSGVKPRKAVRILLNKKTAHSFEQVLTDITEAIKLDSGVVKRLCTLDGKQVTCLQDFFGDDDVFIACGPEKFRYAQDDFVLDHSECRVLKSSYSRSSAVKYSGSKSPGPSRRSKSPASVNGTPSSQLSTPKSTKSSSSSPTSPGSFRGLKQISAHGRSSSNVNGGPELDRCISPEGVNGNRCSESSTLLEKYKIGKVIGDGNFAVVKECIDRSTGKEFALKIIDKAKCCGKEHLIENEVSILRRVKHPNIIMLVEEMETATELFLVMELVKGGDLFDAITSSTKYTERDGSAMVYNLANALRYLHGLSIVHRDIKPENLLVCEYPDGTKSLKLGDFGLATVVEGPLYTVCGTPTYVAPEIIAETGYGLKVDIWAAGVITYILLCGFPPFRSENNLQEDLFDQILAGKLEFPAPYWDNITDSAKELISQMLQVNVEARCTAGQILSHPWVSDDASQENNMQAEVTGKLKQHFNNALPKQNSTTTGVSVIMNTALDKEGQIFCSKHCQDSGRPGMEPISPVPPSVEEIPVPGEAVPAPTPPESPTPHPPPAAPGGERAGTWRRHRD
# Summary of the method: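 Radiometric 33P-ATP assay run by a contract lab. […] Test compound in 12-point dose response, top concentration 10 μM. Values are the mean of n = 3 biologically independent samples.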
# [6] = tested on: PANFR0172_T2; assay: Patient-derived pancreatic organoid viability, PANFR0172_T2; assay type: cell-based, human; settings: read-out: PANFR0172_T2 3D organoid culture IC50
# Summary of the method: as §1
# [7] = target: BRD4 (Homo sapiens, UniProt O60885); assay: BRD4 AlphaScreen assay; assay type: binding
# [8] = tested on: PATU-8902 cells; assay: Cell viability, 2D-adherent monolayer culture, PATU-8902; assay type: cell-based, human; settings: read-out: PATU-8902 cells 2D monolayer culture IC50
# Summary of the method: (§2)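 PATU-8902 or PATU-8988T cells were plated at 100 cells/well and left overnight to adhere (2D plates) or to form spheroids (ultra-low-attachment 3D spheroid plates). Compound was pin-transferred, then 120 h incubation. Viability by CellTiter-Glo luminescence after 15 min at room temperature, normalized to DMSO-treated wells for each cell line.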
# [9] = tested on: PATU-8988T cells; assay: Cell viability, ultra-low adherent 3D-spheroid culture, PATU-8988T; assay type: cell-based, human; settings: 120 h, read-out: PATU-8988T cells 3D spheroid culture IC50
# Summary of the method: as §2
# [10] = target: T1, DCLK1; assay: DCLK1 KINOMEscan binding assay
# [11] = tested on: PATU-8988T cells; assay: Cell viability, 2D-adherent monolayer culture, PATU-8988T; assay type: cell-based, human; settings: 120 h, read-out: PATU-8988T cells 2D monolayer culture IC50
# Summary of the method: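 PATU-8988T and PATU-8902 cells were plated at 100 cells/well in 50 μL media, either adherent (2D) or in ultra-low attachment spheroid plates (3D), overnight. Test compound was pin-transferred and cells were incubated 120 h. Viability was read by CellTiter-Glo luminescence after 15 min at room temperature. Data were normalized to DMSO-treated wells per cell line and fitted.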
# [12] = target: T2, DCLK2; assay: DCLK2 KINOMEscan binding assay
# Summary of the method: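 KINOMEscan competition binding run by a contract lab. Test compound in 12-point dose response, top concentration 10 μM. Values are the mean of n = 2 biologically independent samples.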
# [13] = viability, 7 d, P.R. = partial response
# Chain of LRRK2 (Q5S007 whole entry): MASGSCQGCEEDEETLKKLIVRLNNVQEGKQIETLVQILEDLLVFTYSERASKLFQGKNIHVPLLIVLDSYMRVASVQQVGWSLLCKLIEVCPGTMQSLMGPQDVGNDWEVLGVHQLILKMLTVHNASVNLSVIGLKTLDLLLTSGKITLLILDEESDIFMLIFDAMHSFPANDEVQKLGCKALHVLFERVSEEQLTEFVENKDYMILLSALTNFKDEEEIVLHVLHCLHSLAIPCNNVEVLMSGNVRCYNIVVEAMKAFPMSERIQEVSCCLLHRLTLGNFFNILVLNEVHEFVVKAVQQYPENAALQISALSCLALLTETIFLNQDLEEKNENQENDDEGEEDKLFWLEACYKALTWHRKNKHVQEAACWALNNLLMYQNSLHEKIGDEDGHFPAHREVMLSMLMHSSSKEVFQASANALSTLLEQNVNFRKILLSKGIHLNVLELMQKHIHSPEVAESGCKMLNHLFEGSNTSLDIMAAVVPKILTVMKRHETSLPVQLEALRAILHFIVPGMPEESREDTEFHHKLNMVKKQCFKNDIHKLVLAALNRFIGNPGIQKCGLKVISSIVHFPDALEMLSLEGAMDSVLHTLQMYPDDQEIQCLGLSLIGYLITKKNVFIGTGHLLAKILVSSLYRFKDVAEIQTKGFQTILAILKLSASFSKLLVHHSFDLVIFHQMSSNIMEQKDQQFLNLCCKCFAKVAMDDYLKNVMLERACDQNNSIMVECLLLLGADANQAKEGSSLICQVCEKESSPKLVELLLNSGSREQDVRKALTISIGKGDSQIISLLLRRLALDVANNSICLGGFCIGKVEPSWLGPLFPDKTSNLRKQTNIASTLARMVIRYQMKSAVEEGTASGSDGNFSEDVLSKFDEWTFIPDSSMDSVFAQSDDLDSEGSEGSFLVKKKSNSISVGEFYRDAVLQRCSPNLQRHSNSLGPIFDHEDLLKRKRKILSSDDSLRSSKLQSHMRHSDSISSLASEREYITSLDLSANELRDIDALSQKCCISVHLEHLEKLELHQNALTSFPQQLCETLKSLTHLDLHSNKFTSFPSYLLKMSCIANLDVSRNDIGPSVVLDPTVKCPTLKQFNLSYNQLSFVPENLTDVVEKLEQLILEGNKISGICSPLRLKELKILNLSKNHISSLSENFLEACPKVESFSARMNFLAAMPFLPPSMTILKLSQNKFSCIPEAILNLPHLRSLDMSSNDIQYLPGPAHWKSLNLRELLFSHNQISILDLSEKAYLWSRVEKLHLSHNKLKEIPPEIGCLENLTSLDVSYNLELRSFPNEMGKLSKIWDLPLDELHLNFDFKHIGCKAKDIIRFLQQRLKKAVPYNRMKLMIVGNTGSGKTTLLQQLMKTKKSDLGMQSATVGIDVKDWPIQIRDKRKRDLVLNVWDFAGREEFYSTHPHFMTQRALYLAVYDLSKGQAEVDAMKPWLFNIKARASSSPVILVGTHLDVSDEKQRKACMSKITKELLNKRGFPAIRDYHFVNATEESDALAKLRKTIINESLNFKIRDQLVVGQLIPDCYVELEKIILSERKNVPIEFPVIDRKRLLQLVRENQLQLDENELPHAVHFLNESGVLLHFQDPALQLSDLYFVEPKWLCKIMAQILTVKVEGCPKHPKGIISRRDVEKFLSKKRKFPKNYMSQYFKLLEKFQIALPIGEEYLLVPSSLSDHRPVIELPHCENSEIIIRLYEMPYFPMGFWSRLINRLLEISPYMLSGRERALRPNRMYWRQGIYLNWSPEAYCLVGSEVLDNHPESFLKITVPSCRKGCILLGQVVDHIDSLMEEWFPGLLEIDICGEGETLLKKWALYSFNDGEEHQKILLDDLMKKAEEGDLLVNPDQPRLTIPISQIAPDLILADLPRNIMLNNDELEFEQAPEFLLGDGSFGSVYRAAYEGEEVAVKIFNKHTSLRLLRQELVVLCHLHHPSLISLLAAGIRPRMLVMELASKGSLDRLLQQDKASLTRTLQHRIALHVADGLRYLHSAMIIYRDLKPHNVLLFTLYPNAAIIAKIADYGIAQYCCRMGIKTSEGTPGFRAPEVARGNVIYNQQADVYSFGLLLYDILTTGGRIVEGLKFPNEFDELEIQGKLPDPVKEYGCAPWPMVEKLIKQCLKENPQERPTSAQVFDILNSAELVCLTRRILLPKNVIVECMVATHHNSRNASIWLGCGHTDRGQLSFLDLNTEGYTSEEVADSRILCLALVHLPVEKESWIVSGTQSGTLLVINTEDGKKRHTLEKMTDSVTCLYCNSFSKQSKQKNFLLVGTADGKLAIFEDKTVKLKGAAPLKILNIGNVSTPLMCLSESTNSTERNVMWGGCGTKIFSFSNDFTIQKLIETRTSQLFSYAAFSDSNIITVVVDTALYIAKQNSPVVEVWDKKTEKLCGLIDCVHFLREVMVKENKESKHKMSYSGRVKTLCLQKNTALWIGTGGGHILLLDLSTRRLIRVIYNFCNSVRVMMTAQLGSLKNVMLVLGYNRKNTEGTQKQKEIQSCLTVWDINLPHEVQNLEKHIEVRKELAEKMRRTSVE
structure (smiles),measurement,setting,value
COc1cc(N2CCN(C)CC2)ccc1Nc1ncc2c(n1)N(C)c1ccccc1C(=O)N2CC(F)(F)F [DCLK1-IN-1],IC50,"[1]; DCLK1 kinase assay IC50, 33P-ATP",0.0572 µM
same,IC50,"[2]; Homo sapiens, 168 h",> 20000 nM
same,IC50,"[3]; LRRK2 kinase assay IC50, ADAPTA",6970 nM
same,IC50,"[4]; Homo sapiens, 168 h",2120 nM
same,IC50,[5],103 nM
same,IC50,"[6]; Homo sapiens, 168 h",877 nM
same,IC50,[7],> 10000 nM
same,IC50,"[8]; Homo sapiens, PaTu 8902, 120 h",> 20000 nM
same,IC50,"[9]; Homo sapiens, PaTu 8988t",> 20000 nM
same,IC50,[10],9.5 nM
same,IC50,"[11]; Homo sapiens, PaTu 8988t",> 20000 nM
same,IC50,[12],31 nM
CCOc1cc(N2CCC(O)CC2)ccc1Nc1ncc2c(n1)N(C)c1ccccc1C(=O)N2C [XMD8-92],IC50,"[1]; read-out: DCLK1 kinase assay IC50, 33P-ATP",0.104 µM
same,IC50,[2]; [13],> 20000 nM
same,IC50,"[3]; read-out: LRRK2 kinase assay IC50, ADAPTA",36 nM
same,IC50,[4]; [13],> 20000 nM
same,IC50,"[5]; read-out: DCLK2 kinase assay IC50, 33P-ATP, ATP 100 μM (Km)",385 nM
same,IC50,[6]; [13],> 20000 nM
same,IC50,"[7]; read-out: BRD4 binding assay IC50, AlphaScreen, Table 1",1570 nM
same,IC50,"[8]; cell viability, 120 h",> 20000 nM
same,IC50,[9]; cell viability,6060 nM
same,IC50,"[10]; read-out: DCLK1 binding assay IC50, KINOMEscan",1400 nM
same,IC50,"[11]; cell viability, P.R. = partial response",2020 nM
same,IC50,"[12]; read-out: DCLK2 binding assay IC50, KINOMEscan",3600 nM
